Results on 14 compounds are retold here after ChEMBL document CHEMBL1128693, “Novel cytotoxic 3'-(tert-butyl) 3'-dephenyl analogs of paclitaxel and docetaxel” (J Med Chem, 1995).

Each structure is given as a SMILES string. In brackets after ≈: the same amount, converted by molar mass.

For data set [1], the system named is B16. Kind of data set: The compound was tested for Cytotoxic concentration against B16 melanoma cells relative to paclitaxel. It counts as functional. To be noted: Mus musculus, B16, read-out: ED50.
Data set [2] is described as follows: Ratio of ED50 in microtubule assembly in presence of paclitaxel to only compound. The format is functional. In a few lines: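 Bovine brain tubulin purified by three temperature-dependent assembly-disassembly cycles plus phosphocellulose-biogel P-10 chromatography, cleared at 27000g for 10 min. Varied compound levels incubated with 10 μM tubulin and 0.5 mM GTP in PEM buffer (0.1 M Pipes pH 6.9, 1 mM MgSO₄, 1 mM EGTA), 37 °C, 15 min. Spun at 40000g for 4 min; supernatant protein by Bradford. […] Ratio against paclitaxel ED50.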

In data set [3] the test system is B16. Kind of data set: The compound was tested for Cytotoxic concentration against B16 melanoma cells. It counts as functional. Conditions: Mus musculus, B16, read-out: ED50.
Data set [4] addresses T1, Tubulin (Bos taurus) (UniProt Q6B856+Q862L2+Q862F3). Kind of data set: Promotion of tubulin polymerization.
For data set [5], the target named is T1, Tubulin (Bos taurus). Kind of data set: ED50 relative to paclitaxel in promoting tubulin polymerization.
Data set [6] is described as follows: Water solubility of the compound. The format is ADME. Conditions: read-out: S. In a few lines:
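Aqueous solubility by HPLC on a phenyl column. Mobile phases were 50% methanol/water and acetonitrile. The standard curve came from about 0.5 mg sample in 1 mL methanol with serial dilutions, plotting concentration against HPLC peak area. For samples, about 0.4 mg was placed in 9 mL water and sonicated 15 min in a cold-water bath.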

The nature of data set [7]: Water solubility relative to Paclitaxel solubility. It counts as ADME. To be noted: buffer. In a few lines:
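Solubility in water by HPLC on a phenyl column: mobile phase A, 50% methanol/50% water; mobile phase B, acetonitrile. About 0.4 mg compound placed in 9 mL water in a 10 mL volumetric flask, sonicated 15 min in cold water. Quantified against a methanol standard curve (about 0.5 mg/mL serially diluted) of concentration vs HPLC peak area. Reported in µg/mL and as a ratio to paclitaxel solubility.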

As for `CCCCCCOC(=O)N[C@H]([C@@H](O)C(=O)O[C@H]1C[C@@]2(O)[C@@H](OC(=O)c3ccccc3)[C@@H]3[C@]4(OC(C)=O)CO[C@@H]4C[C@H](O)[C@@]3(C)C(=O)[C@H](O)C(=C1C)C2(C)C)C(C)(C)C`, the EC50 with B16 [1] turned out to be 31.3 nM; with B16 [3] it was 370 nM. In data set [2], the Ratio was determined as 2.3. Besides, the results for the ED50 on Tubulin (Bos taurus) [4] and on Tubulin (Bos taurus) [5] were 2100 nM and 930 nM, respectively.
Regarding `CC(=O)O[C@@]12CO[C@@H]1C[C@H](O)[C@@]1(C)C(=O)[C@H](O)C3=C(C)[C@@H](OC(=O)[C@H](O)[C@@H](NC(=O)C(C)(C)C)C(C)(C)C)C[C@@](O)([C@@H](OC(=O)c4ccccc4)[C@H]21)C3(C)C`, the values for the EC50 in the data set on B16 [1] and with B16 [3] were 29 nM and 930 nM, respectively. For the same compound, the Ratio in data set [2] came to 1.3. The values for the ED50 on Tubulin (Bos taurus) [4] and on Tubulin (Bos taurus) [5] were 1350 nM and 1050 nM, respectively.
On to `CC(=O)O[C@@]12CO[C@@H]1C[C@H](O)[C@@]1(C)C(=O)[C@H](O)C3=C(C)[C@@H](OC(=O)[C@H](O)[C@@H](NC(=O)OC(C)(C)C)c4ccccc4)C[C@@](O)([C@@H](OC(=O)c4ccccc4)[C@H]21)C3(C)C.O.O.O` [DOCETAXEL], for which the figures for the EC50 with B16 [1] and with B16 [3] were 27 nM and 11 nM, respectively. The solubility in data set [6] is 5 µg/mL. Besides, the Ratio in data set [2] stood at 0.45; in data set [7] it was 17. The values for the ED50 on Tubulin (Bos taurus) [4] and on Tubulin (Bos taurus) [5] were 510 nM and 1140 nM, respectively.
For the compound `CC(=O)O[C@@]12CO[C@@H]1C[C@H](O)[C@@]1(C)C(=O)[C@H](O)C3=C(C)[C@@H](OC(=O)[C@H](O)[C@@H](NC(=O)CC(C)(C)C)C(C)(C)C)C[C@@](O)([C@@H](OC(=O)c4ccccc4)[C@H]21)C3(C)C`, the EC50 is 29 nM with B16 [1] and 104 nM with B16 [3]. The solubility in data set [6] is 26 µg/mL (≈ 33.1 µM). Further, in data set [7], the Ratio is recorded as 87. The ED50 at Tubulin (Bos taurus) [4] stood at 500 nM; at Tubulin (Bos taurus) [5], 1050 nM.
With `CC(=O)O[C@@]12CO[C@@H]1C[C@H](O)[C@@]1(C)C(=O)[C@H](O)C3=C(C)[C@@H](OC(=O)[C@H](O)[C@@H](/N=C(/S)NC(C)(C)C)C(C)(C)C)C[C@@](O)([C@@H](OC(=O)c4ccccc4)[C@H]21)C3(C)C`, the EC50 with B16 [1] is 24.4 nM; in the data set on B16 [3], over 1000 nM. Also, the Ratio in data set [2] stood at 3.6. In addition, the ED50 came out at 3200 nM on Tubulin (Bos taurus) [4] and 900 nM at Tubulin (Bos taurus) [5].
As to `CC(=O)O[C@@]12CO[C@@H]1C[C@H](O)[C@@]1(C)C(=O)[C@H](O)C3=C(C)[C@@H](OC(=O)[C@H](O)[C@@H](NC(=O)OC(C)(C)C)C(C)(C)C)C[C@@](O)([C@@H](OC(=O)c4ccccc4)[C@H]21)C3(C)C`, the figures for the EC50 in the data set with B16 [1] and in the data set with B16 [3] were 31.3 nM and 12.5 nM, respectively. Besides, the solubility in data set [6] worked out at 28 µg/mL (≈ 35.5 µM). Also, the Ratio in data set [7] is listed as 93. Further, the ED50 on Tubulin (Bos taurus) [4] stood at 350 nM; at Tubulin (Bos taurus) [5] it was 930 nM.
Take `CCCCOC(=O)N[C@H]([C@@H](O)C(=O)O[C@H]1C[C@@]2(O)[C@@H](OC(=O)c3ccccc3)[C@@H]3[C@]4(OC(C)=O)CO[C@@H]4C[C@H](O)[C@@]3(C)C(=O)[C@H](O)C(=C1C)C2(C)C)C(C)(C)C`: the EC50 in the data set on B16 [1] turned out to be 31.3 nM; with B16 [3], 64 nM. Besides, in data set [6], the solubility came to 27 µg/mL (≈ 34.3 µM). Moreover, the Ratio in data set [7] is 90. Further, the ED50 at Tubulin (Bos taurus) [4] came out at 800 nM; at Tubulin (Bos taurus) [5] it was 930 nM.
Regarding `CC(=O)O[C@@]12CO[C@@H]1C[C@H](O)[C@@]1(C)C(=O)[C@H](O)C3=C(C)[C@@H](OC(=O)[C@H](O)[C@@H](NC(=O)Nc4ccccc4)C(C)(C)C)C[C@@](O)([C@@H](OC(=O)c4ccccc4)[C@H]21)C3(C)C`, the figures for the EC50 in the data set on B16 [1] and in the data set on B16 [3] were 26.8 nM and 18.8 nM, respectively. The solubility in data set [6] turned out to be 1.4 µg/mL (≈ 1.74 µM). Besides, the Ratio in data set [7] is 4.7. Moreover, the ED50 on Tubulin (Bos taurus) [4] is 330 nM; at Tubulin (Bos taurus) [5], 1040 nM.
Take `CC(=O)O[C@@]12CO[C@@H]1C[C@H](O)[C@@]1(C)C(=O)[C@H](O)C3=C(C)[C@@H](OC(=O)[C@H](O)[C@@H](NC(=O)Oc4ccccc4)C(C)(C)C)C[C@@](O)([C@@H](OC(=O)c4ccccc4)[C@H]21)C3(C)C`: the figures for the EC50 in the data set on B16 [1] and in the data set with B16 [3] were 31.3 nM and over 1000 nM, respectively. Also, the Ratio in data set [2] came out at 1.4. The ED50 turned out to be 1300 nM at Tubulin (Bos taurus) [4] and 930 nM at Tubulin (Bos taurus) [5].
Turning to `CC(=O)O[C@H]1C(=O)[C@@]2(C)[C@H]([C@H](OC(=O)c3ccccc3)[C@]3(O)C[C@H](OC(=O)[C@H](O)[C@@H](NC(=O)c4ccccc4)c4ccccc4)C(C)=C1C3(C)C)[C@]1(OC(C)=O)CO[C@@H]1C[C@@H]2O` [PACLITAXEL], the solubility in data set [6] came out at 0.3 µg/mL (≈ 0.351 µM). Further, in data set [7], the Ratio was 1.
For `CC(=O)O[C@@]12CO[C@@H]1C[C@H](O)[C@@]1(C)C(=O)[C@H](O)C3=C(C)[C@@H](OC(=O)[C@H](O)[C@@H](NC(=O)OCC(C)C)C(C)(C)C)C[C@@](O)([C@@H](OC(=O)c4ccccc4)[C@H]21)C3(C)C`, in data set [6], the solubility is 28 µg/mL (≈ 35.5 µM). Further, the Ratio in data set [7] is 93. In addition, the ED50 on Tubulin (Bos taurus) [4] was determined as 500 nM; at Tubulin (Bos taurus) [5] it was 930 nM.
For the compound `CC(=O)O[C@@]12CO[C@@H]1C[C@H](O)[C@@]1(C)C(=O)[C@H](O)C3=C(C)[C@@H](OC(=O)[C@H](O)[C@@H](NC(=O)NC(C)(C)C)C(C)(C)C)C[C@@](O)([C@@H](OC(=O)c4ccccc4)[C@H]21)C3(C)C`, the results for the EC50 with B16 [1] and with B16 [3] were 29 nM and 26 nM, respectively. For the same compound, in data set [6], the solubility came out at 29 µg/mL (≈ 36.9 µM). For the same compound, the Ratio in data set [7] is given as 97. For the same compound, the ED50 on Tubulin (Bos taurus) [4] was 630 nM; on Tubulin (Bos taurus) [5], 1050 nM.
With `CCC(C)(C)OC(=O)N[C@H]([C@@H](O)C(=O)O[C@H]1C[C@@]2(O)[C@@H](OC(=O)c3ccccc3)[C@@H]3[C@]4(OC(C)=O)CO[C@@H]4C[C@H](O)[C@@]3(C)C(=O)[C@H](O)C(=C1C)C2(C)C)C(C)(C)C`, the EC50 in the data set on B16 [1] was 31.3 nM; with B16 [3], 18 nM. The solubility in data set [6] amounted to 26 µg/mL (≈ 32.4 µM). Further, the Ratio in data set [7] is reported as 87. The ED50 on Tubulin (Bos taurus) [4] is 420 nM; at Tubulin (Bos taurus) [5] it was 930 nM.
In the case of `CC(=O)O[C@@]12CO[C@@H]1C[C@H](O)[C@@]1(C)C(=O)[C@H](O)C3=C(C)[C@@H](OC(=O)[C@H](O)[C@@H](NC(=O)c4ccccc4)C(C)(C)C)C[C@@](O)([C@@H](OC(=O)c4ccccc4)[C@H]21)C3(C)C`, the solubility in data set [6] amounted to 2.8 µg/mL (≈ 3.54 µM). In data set [7], the Ratio is 9.3. The ED50 at Tubulin (Bos taurus) [4] came to 1700 nM; at Tubulin (Bos taurus) [5] it was 930 nM.
